Laboratory results: BindingDB's records for doi:10.1021/jm00089a014 (Genentech, 1992)
pIC50: −log10 of the molar value. *1 amine or outer side, *2 acyl side, *3 side chain or, on linkers, in order; H or OH if unused. Where a SMILES comes first, the peptide text is derived from it. Bridges are numbered along the chain shown (N, C = ends). [ ]: non-standard residue; d: D form. Cys(O)(CH2CO) = O=C([C@H](C[S+]([O-])CC(=O)[*:3])N[*:1])[*:2]

Target: Integrin alpha-IIb/beta-3 (Homo sapiens, UniProt P08514+P05106)
Sequence (P05106 27-788 limits assumed): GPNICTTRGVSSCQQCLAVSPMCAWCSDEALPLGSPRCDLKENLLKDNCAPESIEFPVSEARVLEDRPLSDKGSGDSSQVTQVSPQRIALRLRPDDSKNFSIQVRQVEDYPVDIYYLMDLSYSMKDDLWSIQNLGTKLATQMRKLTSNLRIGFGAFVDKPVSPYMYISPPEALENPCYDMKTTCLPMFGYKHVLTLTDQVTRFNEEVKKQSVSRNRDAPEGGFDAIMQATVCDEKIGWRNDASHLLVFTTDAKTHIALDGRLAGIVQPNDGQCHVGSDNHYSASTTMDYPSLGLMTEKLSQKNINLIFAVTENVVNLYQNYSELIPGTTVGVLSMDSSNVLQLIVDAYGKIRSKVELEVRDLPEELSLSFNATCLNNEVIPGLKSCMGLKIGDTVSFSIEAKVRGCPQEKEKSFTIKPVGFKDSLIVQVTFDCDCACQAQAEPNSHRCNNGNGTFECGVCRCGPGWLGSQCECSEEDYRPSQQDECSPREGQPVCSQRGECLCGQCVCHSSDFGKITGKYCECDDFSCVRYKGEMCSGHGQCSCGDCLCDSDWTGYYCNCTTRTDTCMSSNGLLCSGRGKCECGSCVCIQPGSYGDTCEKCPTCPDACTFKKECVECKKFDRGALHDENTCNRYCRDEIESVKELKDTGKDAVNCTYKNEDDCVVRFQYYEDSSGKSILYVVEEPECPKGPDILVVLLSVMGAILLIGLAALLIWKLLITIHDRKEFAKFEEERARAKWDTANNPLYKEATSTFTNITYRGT
Sequence (P08514 32-887 limits assumed): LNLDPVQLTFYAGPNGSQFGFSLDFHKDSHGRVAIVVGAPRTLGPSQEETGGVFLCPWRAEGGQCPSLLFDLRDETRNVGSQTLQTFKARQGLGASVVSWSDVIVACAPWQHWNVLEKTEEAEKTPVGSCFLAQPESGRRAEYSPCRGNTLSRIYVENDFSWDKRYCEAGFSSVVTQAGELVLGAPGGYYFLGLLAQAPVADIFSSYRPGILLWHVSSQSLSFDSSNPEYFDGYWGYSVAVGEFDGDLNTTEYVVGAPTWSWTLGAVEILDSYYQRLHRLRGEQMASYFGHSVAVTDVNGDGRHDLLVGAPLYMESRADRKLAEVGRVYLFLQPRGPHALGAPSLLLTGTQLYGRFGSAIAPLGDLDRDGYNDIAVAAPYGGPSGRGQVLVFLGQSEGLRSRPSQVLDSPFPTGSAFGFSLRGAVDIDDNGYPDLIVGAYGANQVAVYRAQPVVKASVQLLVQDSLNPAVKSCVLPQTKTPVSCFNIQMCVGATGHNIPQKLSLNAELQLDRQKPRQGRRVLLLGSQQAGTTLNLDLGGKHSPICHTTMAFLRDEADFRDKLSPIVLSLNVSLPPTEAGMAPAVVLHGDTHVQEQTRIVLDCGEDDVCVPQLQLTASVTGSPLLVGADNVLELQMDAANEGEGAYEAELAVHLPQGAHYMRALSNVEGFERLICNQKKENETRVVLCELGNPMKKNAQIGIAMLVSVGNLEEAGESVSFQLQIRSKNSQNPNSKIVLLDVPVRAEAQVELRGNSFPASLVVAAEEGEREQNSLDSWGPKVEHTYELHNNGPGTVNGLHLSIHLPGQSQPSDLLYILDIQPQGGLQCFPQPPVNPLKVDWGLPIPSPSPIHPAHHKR
Sequence (P08514 891-1039 limits assumed): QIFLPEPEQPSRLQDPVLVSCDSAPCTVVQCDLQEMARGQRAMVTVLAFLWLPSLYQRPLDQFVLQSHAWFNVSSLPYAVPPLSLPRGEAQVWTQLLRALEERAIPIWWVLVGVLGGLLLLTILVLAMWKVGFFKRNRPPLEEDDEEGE
Experiment: Inhibition of ADP-induced platelet aggregation in human platelet-rich plasma
Procedure, shortened: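 Human blood drawn into 3.8% sodium citrate (9:1); PRP from 180g spin, 12 min, 22 °C; count adjusted to 3 × 10^8/mL with PPP. PRP preincubated with test sample 5 min at 37 °C in aggregometer, then ADP 17.2 µM final. Inhibition from transmittance change at 5 min versus no-sample maximum; 12-14 concentrations over ~200-fold range; IC50 by four-parameter fit; n ≥ 3.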

Row | pIC50 | SMILES
1 | 6.05 | N=C(N)NCCC[C@@H]1NC(=O)[C@H](CCC(=O)O)NC(=O)C[S+]([O-])C[C@@H](C(=O)O)NC(=O)[C@H](CC(=O)O)NC(=O)CNC1=O (some centres not stated)
2 | 5.34 | N=C(N)NCCC[C@@H]1NC(=O)[C@H](CCC(=O)O)NC(=O)CSC[C@@H](C(=O)O)NC(=O)[C@H](CC(=O)O)NC(=O)CNC1=O
3 | 5.40 | N=C(N)NCCC[C@@H]1NC(=O)CNC(=O)C(c2ccc3ccccc3c2)SC[C@@H](C(=O)O)NC(=O)[C@H](CC(=O)O)NC(=O)CNC1=O (some centres not stated)
4 | 6.34 | N=C(N)NCCC[C@@H]1NC(=O)[C@H](Cc2c[nH]c3ccccc23)NC(=O)CSC[C@@H](C(=O)O)NC(=O)[C@H](CC(=O)O)NC(=O)CNC1=O
5 | 6.60 | N=C(N)NCCC[C@@H]1NC(=O)[C@H](CCCN)NC(=O)CSC[C@@H](C(=O)O)NC(=O)[C@H](CC(=O)O)NC(=O)CNC1=O
6 | 6.27 | N=C(N)NCCC[C@@H]1NC(=O)[C@H](Cc2cnc[nH]2)NC(=O)CSC[C@@H](C(=O)O)NC(=O)[C@H](CC(=O)O)NC(=O)CNC1=O
7 | 6.82 | N=C(N)NCCC[C@@H]1NC(=O)CNC(=O)C(c2ccccc2C(F)(F)F)SC[C@@H](C(=O)O)NC(=O)[C@H](CC(=O)O)NC(=O)CNC1=O (some centres not stated)
8 | 5.06 | CC(C)[C@H]1NC(=O)CSC[C@@H](C(=O)O)NC(=O)[C@H](CC(=O)O)NC(=O)CNC(=O)[C@H](CCCNC(=N)N)NC1=O
9 | 6.17 | N=C(N)NCCC[C@@H]1NC(=O)[C@H](CCC(N)=O)NC(=O)CSC[C@@H](C(=O)O)NC(=O)[C@H](CC(=O)O)NC(=O)CNC1=O
10 | 5.97 | CSCC[C@@H]1NC(=O)CSC[C@@H](C(=O)O)NC(=O)[C@H](CC(=O)O)NC(=O)CNC(=O)[C@H](CCCNC(=N)N)NC1=O
11 | 6.21 | C[C@@H]1NC(=O)C[S+]([O-])C[C@@H](C(=O)O)NC(=O)[C@H](CC(=O)O)NC(=O)CNC(=O)[C@H](CCCNC(=N)N)NC1=O (some centres not stated)
12 | 6.05 | N=C(N)NCCC[C@@H]1NC(=O)CNC(=O)C(c2ccc(C(F)(F)F)cc2)SC[C@@H](C(=O)O)NC(=O)[C@H](CC(=O)O)NC(=O)CNC1=O (some centres not stated)
13 | 5.72 | N=C(N)NCCC[C@@H]1NC(=O)CNC(=O)[C@H](Cc2ccccc2)SC[C@@H](C(=O)O)NC(=O)[C@H](CC(=O)O)NC(=O)CNC1=O
14 | 6.36 | N=C(N)NCCC[C@@H]1NC(=O)[C@@H](Cc2ccccc2)NC(=O)C[S+]([O-])C[C@@H](C(=O)O)NC(=O)[C@H](CC(=O)O)NC(=O)CNC1=O (some centres not stated)
15 | 5.31 | CCC1SC[C@@H](C(=O)O)NC(=O)[C@H](CC(=O)O)NC(=O)CNC(=O)[C@H](CCCNC(=N)N)NC(=O)CNC1=O (some centres not stated)
16 | 4.46 | N=C(N)NCCC[C@@H]1NC(=O)CCNC(=O)CSC[C@@H](C(=O)O)NC(=O)[C@H](CC(=O)O)NC(=O)CNC1=O
17 | 4.51 | N=C(N)NCCC[C@@H]1NC(=O)c2cccc(c2)CSC[C@@H](C(=O)O)NC(=O)[C@H](CC(=O)O)NC(=O)CNC1=O
18 | 6.66 | N=C(N)NCCC[C@@H]1NC(=O)[C@H](Cc2ccccc2)NC(=O)CSC[C@@H](C(=O)O)NC(=O)[C@H](CC(=O)O)NC(=O)CNC1=O
19 | 7.10 | CC(C)[C@@H]1NC(=O)CSC[C@@H](C(=O)O)NC(=O)[C@H](CC(=O)O)NC(=O)CNC(=O)[C@H](CCCNC(=N)N)NC1=O
20 | 6.43 | N=C(N)NCCC[C@@H]1NC(=O)CNC(=O)C[S+]([O-])C[C@@H](C(=O)O)NC(=O)[C@H](CC(=O)O)NC(=O)CNC1=O (some centres not stated)
21 | 5.97 | N=C(N)NCCC[C@@H]1NC(=O)[C@@H](Cc2cnc[nH]2)NC(=O)CSC[C@@H](C(=O)O)NC(=O)[C@H](CC(=O)O)NC(=O)CNC1=O
22 | 6.34 | N=C(N)NCCC[C@@H]1NC(=O)[C@H](CC(N)=O)NC(=O)C[S+]([O-])C[C@@H](C(=O)O)NC(=O)[C@H](CC(=O)O)NC(=O)CNC1=O (some centres not stated)
23 | 4.73 | N=C(N)NCCC[C@@H]1NC(=O)[C@@H](Cc2ccccc2)NC(=O)CSC[C@@H](C(=O)O)NC(=O)[C@H](CC(=O)O)NC(=O)CNC1=O
24 | 6.11 | N=C(N)NCCC[C@@H]1NC(=O)CNC(=O)C(c2cccc3ccccc23)SC[C@@H](C(=O)O)NC(=O)[C@H](CC(=O)O)NC(=O)CNC1=O (some centres not stated)
25 | 5.11 | N=C(N)NCCC[C@@H]1NC(=O)CNC(=O)CS(=O)(=O)C[C@@H](C(=O)O)NC(=O)[C@H](CC(=O)O)NC(=O)CNC1=O

Row | pIC50 | SMILES
26 | 5.15 | N=C(N)NCCC[C@@H]1NC(=O)CNC(=O)[C@@H](Cc2ccccc2)SC[C@@H](C(=O)O)NC(=O)[C@H](CC(=O)O)NC(=O)CNC1=O
27 | 5.83 | N=C(N)NCCC[C@@H]1NC(=O)CNC(=O)C(c2ccc(-c3ccccc3)cc2)SC[C@@H](C(=O)O)NC(=O)[C@H](CC(=O)O)NC(=O)CNC1=O (some centres not stated)
28 | 5.65 | N=C(N)NCCC[C@@H]1NC(=O)[C@H](Cc2ccccc2)NC(=O)C[S+]([O-])C[C@@H](C(=O)O)NC(=O)[C@H](CC(=O)O)NC(=O)CNC1=O (some centres not stated)
29 | 5.82 | CCCC1SC[C@@H](C(=O)O)NC(=O)[C@H](CC(=O)O)NC(=O)CNC(=O)[C@H](CCCNC(=N)N)NC(=O)CNC1=O (some centres not stated)
30 | 5.32 | N=C(N)NCCC[C@@H]1NC(=O)[C@@H](Cc2c[nH]c3ccccc23)NC(=O)CSC[C@@H](C(=O)O)NC(=O)[C@H](CC(=O)O)NC(=O)CNC1=O
31 | 6.22 | N=C(N)NCCC[C@@H]1NC(=O)[C@H](CCCCN)NC(=O)CSC[C@@H](C(=O)O)NC(=O)[C@H](CC(=O)O)NC(=O)CNC1=O
32 | 4.19 | N=C(N)NCCC[C@@H]1NC(=O)CNC(=O)CCSC[C@@H](C(=O)O)NC(=O)[C@H](CC(=O)O)NC(=O)CNC1=O
33 | 6.70 | CC(C)C[C@@H]1NC(=O)CSC[C@@H](C(=O)O)NC(=O)[C@H](CC(=O)O)NC(=O)CNC(=O)[C@H](CCCNC(=N)N)NC1=O
34 | 6.32 | N=C(N)NCCC[C@@H]1NC(=O)[C@H](CO)NC(=O)CSC[C@@H](C(=O)O)NC(=O)[C@H](CC(=O)O)NC(=O)CNC1=O
35 | 6.57 | CC[C@H](C)[C@@H]1NC(=O)CSC[C@@H](C(=O)O)NC(=O)[C@H](CC(=O)O)NC(=O)CNC(=O)[C@H](CCCN=C(N)N)NC1=O
36 | 5.53 | C[C@H](O)[C@H]1NC(=O)CSC[C@@H](C(=O)O)NC(=O)[C@H](CC(=O)O)NC(=O)CNC(=O)[C@H](CCCN=C(N)N)NC1=O
37 | 5.22 | CC[C@@H](C)[C@H]1NC(=O)CSC[C@@H](C(=O)O)NC(=O)[C@H](CC(=O)O)NC(=O)CNC(=O)[C@H](CCCN=C(N)N)NC1=O
38 | 6.62 | C[C@@H](O)[C@@H]1NC(=O)CSC[C@@H](C(=O)O)NC(=O)[C@H](CC(=O)O)NC(=O)CNC(=O)[C@H](CCCN=C(N)N)NC1=O
39 | < 3.30 | CC(=O)NCC(=O)N[C@@H](CCCNC(=N)N)C(=O)NCC(=O)N[C@@H](CC(=O)O)C(=O)N[C@H](C(N)=O)C(C)C (Ac-GRGDV-NH2)
40 | 4.11 | CC(=O)NCC(=O)N[C@@H](CCCNC(=N)N)C(=O)NCC(=O)N[C@@H](CC(=O)O)C(=O)N[C@H](C(=O)O)C(C)C (Ac-GRGDV-OH)
41 | 5.67 | N=C(N)NCCC[C@@H]1NC(=O)[C@H](CC(=O)O)NC(=O)C[S+]([O-])C[C@@H](C(=O)O)NC(=O)[C@H](CC(=O)O)NC(=O)CNC1=O (some centres not stated) (DRGD[Cys(O)(CH2CO)]-OH; lactam N-5)
42 | < 3.30 | N=C(N)NCCC[C@H](NC(=O)CN)C(=O)NCC(=O)N[C@@H](CC(=O)O)C(=O)N[C@@H](CC(=O)O)C(=O)O (H-GRGDD-OH)
43 | 3.77 | CC(C)C[C@H](NC(=O)[C@H](CC(=O)O)NC(=O)CNC(=O)[C@H](CCCNC(=N)N)NC(=O)CN)C(=O)O (H-GRGDL-OH)
44 | 3.77 | N=C(N)NCCC[C@H](NC(=O)CN)C(=O)NCC(=O)N[C@@H](CC(=O)O)C(=O)N[C@@H](Cc1ccc(O)cc1)C(=O)O (H-GRGDY-OH)
45 | 4.37 | NC(N)=NCCC[C@H](N)C(=O)NCC(=O)N[C@@H](CC(=O)O)C(=O)N[C@@H](Cc1ccccc1)C(=O)O (H-RGDF-OH)
46 | < 5.70 | CC(C)C[C@H](NC(=O)[C@H](CC(=O)O)NC(=O)CNC(=O)[C@@H](N)CCCNC(=N)N)C(=O)O (H-RGDL-OH)
47 | 4.03 | N=C(N)NCCC[C@H](N)C(=O)NCC(=O)N[C@@H](CC(=O)O)C(=O)N[C@@H](Cc1ccc(O)cc1)C(=O)O (H-RGDY-OH)
48 | 7.00 | CC(C)C[C@@H]1NC(=O)C[S+]([O-])C[C@@H](C(=O)O)NC(=O)[C@H](CC(=O)O)NC(=O)CNC(=O)[C@H](CCCNC(=N)N)NC1=O (some centres not stated) (LRGD[Cys(O)(CH2CO)]-OH; lactam N-5)
49 | 6.68 | CC(C)[C@@H]1NC(=O)C[S+]([O-])C[C@@H](C(=O)O)NC(=O)[C@H](CC(=O)O)NC(=O)CNC(=O)[C@H](CCCNC(=N)N)NC1=O (some centres not stated) (VRGD[Cys(O)(CH2CO)]-OH; lactam N-5)
50 | 6.70 | N=C(N)NCCC[C@@H]1NC(=O)[C@H](Cc2ccc(O)cc2)NC(=O)C[S+]([O-])C[C@@H](C(N)=O)NC(=O)[C@H](CC(=O)O)NC(=O)CNC1=O (some centres not stated) (YRGD[Cys(O)(CH2CO)]-NH2; lactam N-5)

Row | SMILES | pIC50
51 | N=C(N)NCCC[C@@H]1NC(=O)[C@@H](Cc2ccc(O)cc2)NC(=O)CS(=O)(=O)C[C@@H](C(=O)O)NC(=O)[C@H](CC(=O)O)NC(=O)CNC1=O | 6.68
52 | N=C(N)NCCC[C@@H]1NC(=O)[C@@H](Cc2ccc(O)cc2)NC(=O)C[S+]([O-])C[C@@H](C(=O)O)NC(=O)[C@H](CC(=O)O)NC(=O)CNC1=O (some centres not stated) | 6.92
53 | N=C(N)NCCC[C@@H]1NC(=O)[C@H](Cc2ccc(O)cc2)NC(=O)C[S+]([O-])C[C@@H](C(=O)O)NC(=O)[C@H](CC(=O)O)NC(=O)CNC1=O (some centres not stated) | 6.35
54 | C[C@@H](O)[C@@H]1NC(=O)C[S+]([O-])C[C@@H](C(=O)O)NC(=O)[C@H](CC(=O)O)NC(=O)CNC(=O)[C@H](CCCN=C(N)N)NC1=O (some centres not stated) | 7.00
55 | CC(C)[C@H](NC(=O)[C@H](CC(=O)O)NC(=O)CNC(=O)[C@H](CCCNC(=N)N)NC(=O)CN)C(=O)O (H-GRGDV-OH) | 4.12
56 | N=C(N)NCCC[C@@H]1NC(=O)[C@H](CCCCN)NC(=O)C[S+]([O-])C[C@@H](C(=O)O)NC(=O)[C@H](CC(=O)O)NC(=O)CNC1=O (some centres not stated) (KRGD[Cys(O)(CH2CO)]-OH; lactam N-5) | 5.55
57 | N=C(N)NCCC[C@@H]1NC(=O)[C@H](CO)NC(=O)C[S+]([O-])C[C@@H](C(=O)O)NC(=O)[C@H](CC(=O)O)NC(=O)CNC1=O (some centres not stated) (SRGD[Cys(O)(CH2CO)]-OH; lactam N-5) | 6.31
